Assay results: ChEMBL document CHEMBL1156261, “Evaluation of substituted N,N'-diarylsulfonamides as activators of the tumor cell specific M2 isoform of pyruvate kinase” (J Med Chem, 2010)
≈ marks a conversion by molar mass, not a printed value. Calls of active or inactive are those of the source.

Key:
[1] = target: Pyruvate kinase PKLR (Homo sapiens) (UniProt P30613); assay: Activation of PKR assessed as pyruvate formation by fluorescent pyruvate kinase-lactate dehydrogenase coupled assay relative to control; parameters: concentration or dose not given beside the values
[2] = target: Pyruvate kinase PKLR (Homo sapiens) (UniProt P30613); assay: Activation of PKR assessed as ATP product formation by luminescent pyruvate kinase-luciferase coupled assay relative to control; parameters: concentration or dose not given beside the values
Outline: (§1)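 Luciferase-coupled ATP production assay run as for PKM2: imidazole pH 7.2 buffer with KCl, MgCl2, Tween 20 and BSA, 0.1 mM ADP, 0.5 mM PEP, 1 h at r.t., Kinase-Glo luminescence. Enzyme final concentrations were PKM1 1 nM, PKL 0.1 nM, PKR 0.1 nM. % activation normalized to DMSO (neutral) and no-enzyme controls.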

[3] = target: Pyruvate kinase PKLR (Homo sapiens) (UniProt P30613); assay: Activation of PKL assessed as pyruvate formation by fluorescent pyruvate kinase-lactate dehydrogenase coupled assay relative to control; parameters: concentration or dose not given beside the values
[4] = target: Pyruvate kinase PKLR (Homo sapiens) (UniProt P30613); assay: Activation of PKL assessed as ATP product formation by luminescent pyruvate kinase-luciferase coupled assay relative to control; parameters: concentration or dose not given beside the values; outline: as §1
Pyruvate kinase PKM [5] = target: T1, Pyruvate kinase PKM (Homo sapiens, UniProt P14618); assay: Activation of PKM2 assessed as ATP product formation at 57 uM by luminescent pyruvate kinase-luciferase coupled assay relative to fructose-1,6-bis-phosphate
Outline: (§2)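 Recombinant human PKM2 (0.1 nM final) in 50 mM imidazole pH 7.2, 50 mM KCl, 7 mM MgCl2, 0.01% Tween 20, 0.05% BSA; 0.1 mM ADP, 0.5 mM PEP; 1 h at r.t., then Kinase-Glo luciferase read of ATP formed. Activation % = (c−n)/(n−i)×100 against DMSO and no-enzyme controls; 100% ≈ 2-fold over basal signal. Max response taken at 57 μM; three separate experiments.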
Target sequence in this assay (P14618 2-531 limits assumed): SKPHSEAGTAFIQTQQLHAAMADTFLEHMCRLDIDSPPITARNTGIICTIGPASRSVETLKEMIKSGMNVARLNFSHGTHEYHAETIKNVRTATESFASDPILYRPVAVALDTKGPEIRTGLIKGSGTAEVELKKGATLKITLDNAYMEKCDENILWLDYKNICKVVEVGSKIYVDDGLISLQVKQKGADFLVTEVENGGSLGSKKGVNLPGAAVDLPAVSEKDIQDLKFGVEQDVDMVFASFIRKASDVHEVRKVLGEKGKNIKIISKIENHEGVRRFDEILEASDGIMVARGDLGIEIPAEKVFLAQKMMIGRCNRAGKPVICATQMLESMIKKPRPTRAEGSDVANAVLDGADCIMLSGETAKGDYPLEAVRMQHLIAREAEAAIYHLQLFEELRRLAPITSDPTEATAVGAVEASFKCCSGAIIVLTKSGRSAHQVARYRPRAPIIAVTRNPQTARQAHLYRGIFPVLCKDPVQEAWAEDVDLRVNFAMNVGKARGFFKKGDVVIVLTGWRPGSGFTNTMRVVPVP

[6] = Kinetic solubility by quantitative nitrogen detection assay; assay type: physicochemical
Outline: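 Kinetic solubility was determined by quantitative nitrogen detection in three separate experiments.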

Pyruvate kinase PKM [7] = target: T1, Pyruvate kinase PKM; assay: Activation of PKM1 assessed as pyruvate formation by fluorescent pyruvate kinase-lactate dehydrogenase coupled assay
Target sequence in this assay (P14618 2-531 limits assumed): as above

Pyruvate kinase PKM [8] = target: T1, Pyruvate kinase PKM; assay: Activation of PKM1 assessed as ATP product formation by luminescent pyruvate kinase-luciferase coupled assay; outline: as §1
Target sequence in this assay (P14618 2-531 limits assumed): as above

Pyruvate kinase PKM [9] = target: T1, Pyruvate kinase PKM; assay: Activation of PKM2 assessed as ATP product formation by luminescent pyruvate kinase-luciferase coupled assay; outline: as §2
Target sequence in this assay (P14618 whole entry): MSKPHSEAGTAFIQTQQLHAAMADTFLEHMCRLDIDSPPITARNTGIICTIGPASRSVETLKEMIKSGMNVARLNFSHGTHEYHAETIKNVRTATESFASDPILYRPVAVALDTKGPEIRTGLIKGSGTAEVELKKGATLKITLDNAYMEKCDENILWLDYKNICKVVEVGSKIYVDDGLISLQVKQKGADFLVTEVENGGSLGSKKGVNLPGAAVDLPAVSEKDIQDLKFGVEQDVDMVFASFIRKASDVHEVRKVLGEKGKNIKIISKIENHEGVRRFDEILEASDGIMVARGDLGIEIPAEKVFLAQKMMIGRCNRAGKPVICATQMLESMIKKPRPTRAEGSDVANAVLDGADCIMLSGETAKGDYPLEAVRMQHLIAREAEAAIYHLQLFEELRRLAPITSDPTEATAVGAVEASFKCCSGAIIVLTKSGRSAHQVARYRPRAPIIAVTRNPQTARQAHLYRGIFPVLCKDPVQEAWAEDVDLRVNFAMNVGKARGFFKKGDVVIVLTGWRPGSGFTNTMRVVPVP

Pyruvate kinase PKM [10] = target: T1, Pyruvate kinase PKM; assay: Activation of PKM2 in presence of excess of phosphoenolpyruvate level
Target sequence in this assay (P14618 2-531 limits assumed): as the sequence (P14618 2-531 limits assumed) above

Pyruvate kinase PKM [11] = target: T1, Pyruvate kinase PKM; assay: Activation of PKM2 assessed as reduction of Km for phosphoenolpyruvate relative to untreated control
Outline: (§3)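 Steady-state kinetics were measured by the PK–LDH coupled assay at about 22 °C with 10 nM PKM2, 200 mM KCl and 15 mM MgCl2. One substrate (PEP or ADP) was varied with the other held at 4.0 mM, with or without activator. Fluorescence was converted to pmol NADH by a standard curve; initial rates (pmol/min) were fit for KM.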
Target sequence in this assay (P14618 2-531 limits assumed): as above

Pyruvate kinase PKM [12] = target: T1, Pyruvate kinase PKM; assay: Activation of PKM2 assessed as effect on Km for ADP relative to untreated control; outline: as §3
Target sequence in this assay (P14618 2-531 limits assumed): as above

Pyruvate kinase PKM [13] = target: T1, Pyruvate kinase PKM; assay: Activation of PKM2 assessed as pyruvate formation by fluorescent pyruvate kinase-lactate dehydrogenase coupled assay
Outline: (§4)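 Kinetic PK–LDH coupled read: 10 nM hPK-M2 with 1 μM LDH in 50 mM Tris-Cl pH 8.0, 200 mM KCl, 15 mM MgCl2, 0.1 mM PEP, 4.0 mM ADP, 0.2 mM NADH. NADH fluorescence decrease was read at 30 s intervals over 3–6 min.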
Target sequence in this assay (P14618 whole entry): as the sequence (P14618 whole entry) above

Pyruvate kinase PKM [14] = target: T1, Pyruvate kinase PKM; assay: Activation of PKM2 assessed as pyruvate formation by fluorescent pyruvate kinase-lactate dehydrogenase coupled assay relative to fructose-1,6-bis-phosphate; outline: as §4

Chain of Pyruvate kinase PKLR (Homo sapiens) (P30613 whole entry, looked up): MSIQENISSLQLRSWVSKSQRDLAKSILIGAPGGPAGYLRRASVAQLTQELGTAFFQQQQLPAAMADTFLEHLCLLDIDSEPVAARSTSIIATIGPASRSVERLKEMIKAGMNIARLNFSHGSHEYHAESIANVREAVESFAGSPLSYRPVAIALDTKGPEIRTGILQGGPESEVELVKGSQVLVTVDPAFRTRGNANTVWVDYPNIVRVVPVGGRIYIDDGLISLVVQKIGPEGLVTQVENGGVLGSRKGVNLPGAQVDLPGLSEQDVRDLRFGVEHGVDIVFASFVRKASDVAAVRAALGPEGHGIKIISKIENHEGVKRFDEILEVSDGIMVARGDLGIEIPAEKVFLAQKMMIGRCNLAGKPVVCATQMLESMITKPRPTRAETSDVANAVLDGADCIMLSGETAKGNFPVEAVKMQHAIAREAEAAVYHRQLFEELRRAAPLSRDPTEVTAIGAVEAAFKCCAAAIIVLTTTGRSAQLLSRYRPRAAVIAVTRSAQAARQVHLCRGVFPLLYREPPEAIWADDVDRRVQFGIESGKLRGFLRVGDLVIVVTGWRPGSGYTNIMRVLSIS

Compound	Activity [1] [%]	Activity [2] [%]	Activity [3] [%]	Activity [4] [%]	Activity (Pyruvate kinase PKM [5])	solubility kinetic [6] [µM]	Activity (Pyruvate kinase PKM [7])	Activity (Pyruvate kinase PKM [8])	AC50 (Pyruvate kinase PKM [9]; read-out: AC50) [µM]	Activity (Pyruvate kinase PKM [10])	AC50 (Pyruvate kinase PKM [9])	fold change (FC) (Pyruvate kinase PKM [11])	Activity (Pyruvate kinase PKM [12])	AC50 (Pyruvate kinase PKM [13]) [µM]	Activity (Pyruvate kinase PKM [14]) [%]
O=S(=O)(c1ccc2c(c1)OCCO2)N1CCCN(S(=O)(=O)c2c(F)cccc2F)CC1	< 30	< 30	< 30	< 30	120%	5.6 (≈ 2.66 µg/mL)	inactive	inactive	–	–	–	–	–	–	–
O=S(=O)(NC1CCN(S(=O)(=O)c2c(F)cccc2F)CC1)c1ccc2c(c1)OCCO2	< 30	< 30	< 30	< 30	–	–	inactive	inactive	9	–	–	–	–	–	–
Nc1cccc(S(=O)(=O)N2CCCN(S(=O)(=O)c3ccc4c(c3)OCCO4)CC2)c1	< 30	< 30	< 30	< 30	81.7%	51.2 (≈ 23.2 µg/mL)	inactive	inactive	–	–	–	–	–	–	–
O=S(=O)(NC1CCN(S(=O)(=O)c2ccc3c(c2)OCCO3)C1)c1c(F)cccc1F (stereo not drawn)	< 30	< 30	< 30	< 30	82.4%	–	inactive	inactive	> 15	–	–	–	–	–	–
COc1cc(F)c(S(=O)(=O)N2CCCN(S(=O)(=O)c3cccc(N)c3)CC2)c(F)c1	< 30	< 30	< 30	< 30	92.5%	26.3 (≈ 12.1 µg/mL)	inactive	inactive	0.223	–	–	–	–	–	–
O=P(O)(O)OC[C@H]1O[C@@](O)(COP(=O)(O)O)[C@@H](O)[C@@H]1O	–	–	–	–	–	–	–	–	–	inactive	–	–	–	–	–
O=S(=O)(NC1CCN(S(=O)(=O)c2ccc3c(c2)OCCO3)CC1)c1c(F)cccc1F	< 30	< 30	< 30	< 30	101%	–	inactive	inactive	3.69	–	–	–	–	–	–
O=S(=O)(c1ccc2c(c1)OCCO2)N1CCN(S(=O)(=O)c2c(F)cccc2F)CC1	< 30	< 30	< 30	< 30	94.4%	< 1.1	inactive	inactive	–	–	–	–	–	–	–
Nc1cccc(S(=O)(=O)N2CCN(S(=O)(=O)c3c(F)cccc3F)CC2)c1	< 30	< 30	< 30	< 30	84.4%	5.7 (≈ 2.38 µg/mL)	inactive	inactive	0.099	–	–	–	–	–	–
O=S(=O)(N[C@H]1CC[C@@H](NS(=O)(=O)c2c(F)cccc2F)CC1)c1ccc2c(c1)OCCO2	< 30	< 30	< 30	< 30	60.7%	–	inactive	inactive	> 35	–	–	–	–	–	–
O=S(=O)(NCC1CN(S(=O)(=O)c2ccc3c(c2)OCCO3)C1)c1c(F)cccc1F	< 30	< 30	< 30	< 30	93.3%	–	inactive	inactive	4.47	–	–	–	–	–	–
O=S(=O)(NCC1CN(S(=O)(=O)c2c(F)cccc2F)C1)c1ccc2c(c1)OCCO2	< 30	< 30	< 30	< 30	108%	–	inactive	inactive	3.05	–	–	–	–	–	–
C[C@H]1CN(S(=O)(=O)c2ccc3c(c2)OCCO3)CCN1S(=O)(=O)c1c(F)cccc1F	< 30	< 30	< 30	< 30	108%	–	inactive	inactive	9.18	–	–	–	–	–	–
O=S(=O)(NCCNS(=O)(=O)c1c(F)cccc1F)c1ccc2c(c1)OCCO2	< 30	< 30	< 30	< 30	60.3%	–	inactive	inactive	> 15	–	–	–	–	–	–
O=C(c1c(F)cccc1F)N1CCN(S(=O)(=O)c2ccc3c(c2)OCCO3)CC1	< 30	< 30	< 30	< 30	inactive	–	inactive	inactive	–	–	Not Active	–	–	–	–
COc1ccc(S(=O)(=O)N2CCN(S(=O)(=O)c3ccc4c(c3)OCCO4)CC2)cc1	< 30	< 30	< 30	< 30	92.2%	–	inactive	inactive	–	inactive	–	10	inactive	0.75	150
O=S(=O)(NC1CCN(S(=O)(=O)c2c(F)cccc2F)C1)c1ccc2c(c1)OCCO2 (stereo not drawn)	< 30	< 30	< 30	< 30	83.7%	–	inactive	inactive	> 10	–	–	–	–	–	–
C[C@@H]1CN(S(=O)(=O)c2ccc3c(c2)OCCO3)CCN1S(=O)(=O)c1c(F)cccc1F	< 30	< 30	< 30	< 30	108%	–	inactive	inactive	2.93	–	–	–	–	–	–
Nc1cccc(S(=O)(=O)N2CCN(S(=O)(=O)c3ccc4c(c3)OCCO4)CC2)c1	< 30	< 30	< 30	< 30	83.7%	7.3 (≈ 3.21 µg/mL)	inactive	inactive	0.043	–	–	–	–	–	–
O=S(=O)(c1ccc2c(c1)OCCO2)N1CCN(S(=O)(=O)c2cccc[n+]2[O-])CC1	< 30	< 30	< 30	< 30	81.5%	–	inactive	inactive	> 10	–	–	–	–	–	–
COc1cc(F)c(S(=O)(=O)N2CCN(S(=O)(=O)c3cccc(N)c3)CC2)c(F)c1	< 30	< 30	< 30	< 30	90.5%	< 0.7	inactive	inactive	0.026	–	–	–	–	–	–
O=C(c1ccc2c(c1)OCCO2)N1CCN(S(=O)(=O)c2c(F)cccc2F)CC1	< 30	< 30	< 30	< 30	inactive	–	inactive	inactive	–	–	Not Active	–	–	–	–
O=S(=O)(c1ccc2c(c1)OCCO2)N1CCN(S(=O)(=O)c2ccc3c(c2)OCCO3)CC1	< 30	< 30	< 30	< 30	89.7%	–	inactive	inactive	–	–	–	–	–	–	–
